Results published in ChEMBL document CHEMBL1165909, “Analgesic, anti-pyretic and DNA cleavage studies of novel pyrimidine derivatives of coumarin moiety” (Eur J Med Chem, 2010).
Activity calls are given as the source filed them. The calls are words filed in the database; no cut-off is given here.

Legend:
Rattus norvegicus [1] = test: Antipyretic activity against brewer's yeast-induced hyperthermia in albino Wistar rat assessed as change in rectal temperature at 100 mg/kg, po after 6 hrs (reference value: 33.44 +/- 0.18 degC); type: functional
Rattus norvegicus [2] = test: Acute toxicity in albino Wistar rat assessed as sedation at up to 3 g/kg, po after 24 hrs; type: organism-based; settings: in vivo, 3000 mg/kg
Outline: (§1)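 Albino rats of either sex, groups of six, dosed from 100 up to 3000 mg kg^-1 body weight. Watched continuously for 8 h for signs such as altered motor activity, ataxia, tremors, convulsions, sedation and lacrimation. Killed at 24 h; stomach, intestine and liver inspected under magnifying lenses for ulcer-haemorrhagic spots.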

Rattus norvegicus [3] = test: Acute toxicity in albino Wistar rat assessed as stomach ulcerhaemorrhagic spots at up to 3 g/kg, po after 24 hrs; type: organism-based; settings: in vivo, 3000 mg/kg; outline: as §1
Rattus norvegicus [4] = test: Acute toxicity in albino Wistar rat assessed as tremors at up to 3 g/kg, po after 24 hrs; type: organism-based; settings: in vivo, 3000 mg/kg; outline: as §1
Rattus norvegicus [5] = test: Analgesic activity in albino Wistar rat assessed as reaction time required for tail flicking at 25 mg/kg, po after 90 mins by tail-flick method (reference value: 3.87 +/- 0.355 sec); type: functional
Rattus norvegicus [6] = test: Analgesic activity in albino Wistar rat assessed as reaction time required for tail flicking at 25 mg/kg, po after 60 mins by tail-flick method (reference value: 4 +/- 0.360 sec); type: functional
Rattus norvegicus [7] = test: Acute toxicity in albino Wistar rat assessed as intestine ulcerhaemorrhagic spots at up to 3 g/kg, po after 24 hrs; type: organism-based; settings: in vivo, 3000 mg/kg; outline: as §1
Rattus norvegicus [8] = test: Acute toxicity in albino Wistar rat assessed as convulsion at up to 3 g/kg, po after 24 hrs; type: organism-based; settings: in vivo, 3000 mg/kg; outline: as §1
Rattus norvegicus [9] = test: Antipyretic activity against brewer's yeast-induced hyperthermia in albino Wistar rat assessed as change in rectal temperature at 100 mg/kg, po after 5 hrs (reference value: 34.36 +/- 0.14 degC); type: functional
Rattus norvegicus [10] = test: Acute toxicity in albino Wistar rat assessed as mortality at up to 3 g/kg, po after 24 hrs; type: organism-based; settings: in vivo, 3000 mg/kg; outline: as §1
Nucleic Acid = test: Induction of Escherichia coli DNA cleavage at 25 mg after 24 hrs by agarose gel electrophoresis method; type: nucleic-acid assay
Outline: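 E. coli grown in nutrient broth 24 h at 37 °C. Genomic DNA isolated by SDS lysis, phenol (55 °C, 10 min), chloroform:isoamyl alcohol extraction and ethanol precipitation, dissolved in TAE. Compounds at 1 mg/ml in DMF added to DNA, incubated 2 h at 37 °C. Run on agarose gel at 50 V about 30 min, stained with ethidium bromide, bands compared with DNA marker.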

Rattus norvegicus [11] = test: Acute toxicity in albino Wistar rat assessed as haemorrhagic spots at up to 3 g/kg, po after 24 hrs; type: organism-based; settings: in vivo, 3000 mg/kg; outline: as §1
Rattus norvegicus [12] = test: Analgesic activity in albino Wistar rat assessed as reaction time required for tail flicking at 25 mg/kg, po after 30 mins by tail-flick method (reference value: 3.97 +/- 0.287 sec); type: functional
Rattus norvegicus [13] = test: Acute toxicity in albino Wistar rat assessed as ulceration at up to 3 g/kg, po after 24 hrs; type: organism-based; settings: in vivo, 3000 mg/kg; outline: as §1
Rattus norvegicus [14] = test: Antipyretic activity against brewer's yeast-induced hyperthermia in albino Wistar rat assessed as change in rectal temperature at 100 mg/kg, po after 3 hrs (reference value: 32.80 +/- 0.09 degC); type: functional
Rattus norvegicus [15] = test: Antipyretic activity against brewer's yeast-induced hyperthermia in albino Wistar rat assessed as change in rectal temperature at 100 mg/kg, po after 1 hr (reference value: 33.78 +/- 0.18 degC); type: functional

| Structure (SMILES) | T (Rattus norvegicus [1]) [°C] | Activity (Rattus norvegicus [2]) | Activity (Rattus norvegicus [3]) | Activity (Rattus norvegicus [4]) | Time (Rattus norvegicus [5]) [s] | Time (Rattus norvegicus [6]) [s] | Activity (Rattus norvegicus [7]) | Activity (Rattus norvegicus [8]) | T (Rattus norvegicus [9]) [°C] | Activity (Rattus norvegicus [10]) | Activity (Nucleic Acid) | Activity (Rattus norvegicus [11]) | Time (Rattus norvegicus [12]) [s] | Activity (Rattus norvegicus [13]) | T (Rattus norvegicus [14]) [°C] | T (Rattus norvegicus [15]) [°C] |
| --- | --- | --- | --- | --- | --- | --- | --- | --- | --- | --- | --- | --- | --- | --- | --- | --- |
| Cc1ccc2c(COc3ccc(-c4cc(-c5ccccc5)nc(O)n4)cc3)cc(=O)oc2c1 | 32.4 | Non-toxic | Non-toxic | Non-toxic | 7.75 | 6.25 | Non-toxic | Non-toxic | 33.1 | Non-toxic | Active | Non-toxic | 4.5 | Non-toxic | 32.84 | 32.4 |
| Cc1ccc2oc(=O)cc(COc3ccc(-c4cc(-c5ccccc5)nc(S)n4)cc3)c2c1 | 31.98 | Non-toxic | Non-toxic | Non-toxic | 7.45 | 6.5 | Non-toxic | Non-toxic | 32.8 | Non-toxic | – | Non-toxic | 4.5 | Non-toxic | 32.77 | 32.55 |
| Cc1ccc2oc(=O)cc(COc3ccc(-c4cc(-c5ccccc5)nc(O)n4)cc3)c2c1 | 32.97 | Non-toxic | Non-toxic | Non-toxic | 6.2 | 5.46 | Non-toxic | Non-toxic | 33.12 | Non-toxic | Active | Non-toxic | 4.48 | Non-toxic | 32.31 | 33.18 |
| O=c1cc(COc2ccc(-c3cc(-c4ccccc4)nc(S)n3)cc2)c2c(ccc3ccccc32)o1 | 32.66 | Non-toxic | Non-toxic | Non-toxic | – | 4.5 | Non-toxic | Non-toxic | 33.01 | Non-toxic | Active | Non-toxic | 4.25 | Non-toxic | 31.98 | 32.92 |
| Nc1nc(-c2ccccc2)cc(-c2ccc(OCc3cc(=O)oc4c3ccc3ccccc34)cc2)n1 | 32.09 | Non-toxic | Non-toxic | Non-toxic | 5 | 4.75 | Non-toxic | Non-toxic | 32.51 | Non-toxic | – | Non-toxic | 4.04 | Non-toxic | 31.4 | 32.68 |
| O=c1cc(COc2ccc(-c3cc(-c4ccccc4)nc(O)n3)cc2)c2cc(Cl)ccc2o1 | 32.61 | Non-toxic | Non-toxic | Non-toxic | 4.25 | 4.04 | Non-toxic | Non-toxic | 33.28 | Non-toxic | Active | Non-toxic | 4.02 | Non-toxic | 32.64 | 33.18 |
| O=c1cc(COc2ccc(-c3cc(-c4ccccc4)nc(O)n3)cc2)c2ccc3ccccc3c2o1 | 32.74 | Non-toxic | Non-toxic | Non-toxic | 7.25 | 6.25 | Non-toxic | Non-toxic | 33.44 | Non-toxic | Active | Non-toxic | 4.75 | Non-toxic | 32.68 | 32.25 |
| Cc1ccc2oc(=O)cc(COc3ccc(-c4cc(-c5ccccc5)nc(N)n4)cc3)c2c1 | 33 | Non-toxic | Non-toxic | Non-toxic | 7.25 | 6.75 | Non-toxic | Non-toxic | 33.3 | Non-toxic | – | Non-toxic | 4.75 | Non-toxic | 31.68 | 32.66 |
| O=c1cc(COc2ccc(-c3cc(-c4ccccc4)nc(O)n3)cc2)c2c(ccc3ccccc32)o1 | 32.68 | Non-toxic | Non-toxic | Non-toxic | 8.87 | 8.25 | Non-toxic | Non-toxic | 32.82 | Non-toxic | Active | Non-toxic | 5 | Non-toxic | 32.72 | 32.22 |
| Nc1nc(-c2ccccc2)cc(-c2ccc(OCc3cc(=O)oc4ccc(Cl)cc34)cc2)n1 | 32.54 | Non-toxic | Non-toxic | Non-toxic | 7.1 | 7 | Non-toxic | Non-toxic | 32.09 | Non-toxic | – | Non-toxic | 5.02 | Non-toxic | 32.45 | 32.74 |
| Cc1ccc2c(COc3ccc(-c4cc(-c5ccccc5)nc(N)n4)cc3)cc(=O)oc2c1 | 32.8 | Non-toxic | Non-toxic | Non-toxic | 7.5 | 6.75 | Non-toxic | Non-toxic | 33.8 | Non-toxic | Active | Non-toxic | 5.1 | Non-toxic | 32.6 | 32.74 |
| Nc1nc(-c2ccccc2)cc(-c2ccc(OCc3cc(=O)oc4ccc5ccccc5c34)cc2)n1 | 31.88 | Non-toxic | Non-toxic | Non-toxic | 8 | 7.25 | Non-toxic | Non-toxic | 32.22 | Non-toxic | – | Non-toxic | 4 | Non-toxic | 31.84 | 32.8 |
| Cc1c(N(C)CS(=O)(=O)[O-])c(=O)n(-c2ccccc2)n1C.[Na+] [DIPYRONE SODIUM] | – | – | – | – | 9.02 | 8.76 | – | – | – | – | – | – | 5.77 | – | – | – |
| O=c1cc(COc2ccc(-c3cc(-c4ccccc4)nc(S)n3)cc2)c2cc(Cl)ccc2o1 | 32.84 | Non-toxic | Non-toxic | Non-toxic | 8.5 | 7.54 | Non-toxic | Non-toxic | 32.84 | Non-toxic | – | Non-toxic | 5.1 | Non-toxic | 32.61 | 32.5 |
| Cc1ccc2c(COc3ccc(-c4cc(-c5ccccc5)nc(S)n4)cc3)cc(=O)oc2c1 | 31.82 | Non-toxic | Non-toxic | Non-toxic | 7.5 | 7.25 | Non-toxic | Non-toxic | 32.9 | Non-toxic | Active | Non-toxic | 4.5 | Non-toxic | 32.66 | 32.81 |
